High-throughput results: PubChem BioAssay, several laboratories
Sampled rows, rich in hits. Any-hit rate of the full collection: about 1.8%.
pCIP destab: lowers stability of the mouse p/CIP coactivator protein. Q05BA5. F442A p/CIP-EGFP cells, EGFP fluorescence, 16 h. decrease of EGFP signal, % at 10 µM. 290,000 tested, 0.01% active. AID 1984;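 active means EGFP signal decrease of at least 30% at 10 µM or well 3 SD below plate mean, unless failing retest; inactive means the rest, including hits failing retest or dose response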
APOBEC3G inh: APOBEC3G (human) deaminase inhibition. Q9HC16. recombinant A3G, ssDNA deamination FAM/TAMRA fluorescence. inhibition, % at 20 µM. 330,000 tested, 0.28% active. AID 493012;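 active means inhibition of at least 40% at 20 µM, with no more than 30% in the related APOBEC3A deaminase screen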;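 further: plate controls were DMSO wells with A3G for no effect and wells lacking A3G enzyme for full effect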
Target sequence (Q9HC16 whole entry, looked up): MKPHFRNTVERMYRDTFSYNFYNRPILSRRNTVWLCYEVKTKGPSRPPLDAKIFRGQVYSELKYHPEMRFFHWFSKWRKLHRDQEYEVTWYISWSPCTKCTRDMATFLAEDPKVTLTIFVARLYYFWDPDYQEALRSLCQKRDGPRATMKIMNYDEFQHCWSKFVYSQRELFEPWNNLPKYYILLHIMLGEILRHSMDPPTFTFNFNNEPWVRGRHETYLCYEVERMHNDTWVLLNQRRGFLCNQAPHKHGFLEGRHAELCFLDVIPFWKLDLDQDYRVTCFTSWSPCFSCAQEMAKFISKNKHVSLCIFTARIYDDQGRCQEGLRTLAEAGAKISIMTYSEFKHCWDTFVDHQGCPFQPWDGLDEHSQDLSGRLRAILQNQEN
A3A deaminase: blocks human APOBEC3A ssDNA deamination. recombinant A3A, FAM/TAMRA ssDNA deamination fluorescence. 330,000 tested, 0.41% active. P31941. inhibition, % at 20 µM;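 active means at least 40% inhibition at 20 µM here, with at most 30% in a related deaminase screen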;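 further: plate controls were A3A with DMSO for no effect and wells lacking A3A enzyme for full effect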
Target sequence (P31941 whole entry, looked up): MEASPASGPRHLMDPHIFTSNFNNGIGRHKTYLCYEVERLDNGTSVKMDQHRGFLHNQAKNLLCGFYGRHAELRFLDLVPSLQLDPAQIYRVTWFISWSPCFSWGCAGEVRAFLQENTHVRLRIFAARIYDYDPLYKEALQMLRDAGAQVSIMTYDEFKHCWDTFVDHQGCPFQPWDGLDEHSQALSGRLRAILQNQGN
Tb MetRS inh: blocks T. brucei methionyl-tRNA synthetase activity | AID 624268 | 360,000 tested, 0.4% active | inhibition, % at 11.9 µM | purified T. brucei MetRS, ATP depletion, Kinase-Glo luminescence;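 active means inhibition above a per-plate cutoff of the control wells' mean inhibition plus 3 SD, cut at about 5.5% in these data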;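 further: 0% = DMSO wells median and 100% = median of wells with control inhibitor compound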
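Test system – parasite MetRS enzyme · Reagent – substrates ATP, L-methionine and bulk Escherichia coli tRNA · Doses – 11.9 µM compound single dose, 0.9% DMSO · Times – 15 min enzyme-compound preincubation, 2 h reaction, 10 min detection, 25 °C · Signal – Kinase-Glo luminescence, ATP depletion format · Controls – DMSO-only wells as low control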
PHOSPHO1 inh: inhibitors of human PHOSPHO1 phosphatase; recombinant PHOSPHO1, absorbance phosphatase assay; 290,000 tested, 1.1% active; inhibition, % at 13.3 µM; Q8TCT1; in the data active means inhibition above about 60%
A3A conf: APOBEC3A (human) deaminase inhibition, confirmed; recombinant A3A, ssDNA deaminase UDG fluorescence assay; inhibition, % at 20 µM; 1,400 tested, 63% active; shares compounds with A3A deaminase;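 active means inhibition reaching a set limit, 80% of the first screen's cutoff, at 20 µM in any replicate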;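 further: plate controls were DMSO wells with A3A for no effect and wells lacking A3A enzyme for full effect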
UDG ctr A3A: counter-screen for APOBEC3A inhibitors: UDG; UDG counterscreen, FAM/TAMRA uracil oligo fluorescence; AID 504714; shares compounds with A3A deaminase; inhibition, % at 20 µM; 1,000 tested, under 10 active; call rule not given here
* = called active by the depositor; / = not tested or not shown; ! = not confirmed by another sample.

SMILES | pCIP destab | APOBEC3G inh | A3A deaminase | Tb MetRS inh | PHOSPHO1 inh | A3A conf | UDG ctr A3A
COC(=O)CCC(=O)Nc1ccc(S(=O)(=O)Nc2cc(OC)nc(OC)n2)cc1 | -2 | 0 | 2 | 0 | 46 | / | /
CCCCCCCSc1nnc(-c2ccccc2N)c(=O)[nH]1 | -1 | -1 | -1 | 1 | -14 | / | /
COc1ccccc1NC(=S)NNC(=O)c1cc(C)n(C)n1 | -3 | 0 | 1 | 0 | 70* | / | /
N#Cc1ccccc1CN1C(=O)S/C(=C/c2cccn2-c2ccc(C(=O)O)cc2)C1=O | -8 | 14 | 44* | 0 | -1 | 25* | -3
CCCCn1c(N)c(N(CC(C)C)C(=O)COC(=O)c2ccccc2NCCO)c(=O)[nH]c1=O | / | 8 | 41* | 0 | / | 17 | /
COc1ccc(-c2noc(CSc3nc(-c4ccccc4)cc(=O)[nH]3)n2)cc1 | 8 | 14 | 56* | 0 | 102* | 22 | /
Cc1cccc(N2CCN(C(=O)Cn3nc(C)n4cccc4c3=O)CC2C)c1 (stereo not given) | -8 | -10 | -1 | 0 | -9 | / | /
CN(c1nc2ccccc2nc1Cl)S(=O)(=O)c1ccccc1 | -15 | -9 | -1 | -1 | 22 | / | /
C[n+]1ccccc1/C=C/c1cc(Br)ccc1O | -3 | 15 | 50* | 0 | -18 | 26* | -3
CCc1n(CC(O)COCc2ccccc2)c2ccccc2[n+]1C (stereo not given) | 16 | 16 | 58* | -1 | -62 | 79* | -2
Cc1cc(/C=N/NC(=O)c2cccc(N(C)C)c2)c(C)n1-c1cc(C(=O)O)cc(C(=O)O)c1 | 1 | 25 | 66* | -1 | -1 | 65* | 1
CCCCCCCC[n+]1cccc2c3ccccc3ccc21 | 1 | 20 | 57* | 2 | -5 | 75* | 4
CC(=O)OCC(=O)C1(O)CCC2C3CC(F)C4=CC(=O)CCC4(C)C3C(O)CC21C (stereo not given) | / | / | / | 0 | / | / | /
COc1cc(C)c(NC(=O)C2CCN(S(=O)(=O)c3cccs3)CC2)cc1OC | / | 18 | 57* | 0 | / | 55* | 0
O=C(CNC(=O)OCc1ccccc1)Nc1ccc(F)cc1 | / | 20 | 67* | 0 | / | 70* | 1
CC1(OC(=O)C2CCCC2)C(=O)C=C2C=C3CCCCN3C=C2C1=O (stereo not given) | -5 | 19 | 44* | 0 | 26 | 23* | 2
COC(=O)c1ccc(/C=N/Nc2nc(-c3ccccc3)cs2)cc1 | -11 | -1 | -1 | 0 | 4 | / | /
C[n+]1ccccc1/C=N/O | -12 | 3 | 65*! | -1 | 6 | 80* | -1
Cc1csc(SCC(=O)NC(=O)C2CCCCC2)n1 | -6 | -12 | -1 | 0 | 36 | / | /
Cc1ccccc1CSCC(=O)Nc1ccccc1Br | -5 | 16 | 72* | 0 | 24 | 11 | /
O=C(Nc1ccccc1Cl)c1ccc2ccccc2c1 | 9 | -3 | -5 | -2 | / | / | /
Cn1ccsc1=NC(=O)c1ccc(=O)[nH]c1 | -4 | 18 | 59* | 0 | 28 | 4 | /
CN(CC(=O)Nc1ccc(F)c(F)c1F)C(=O)C1=COCCO1 | -6 | 1 | 4 | 0 | 32 | / | /
CC(C)[C@H](NC(=O)c1ccccc1F)C(=O)NCCc1ccccc1 | -14 | 2 | 22 | 0 | 6 | / | /
C[n+]1cc[nH]c1SCC(=O)c1ccc(Cl)cc1 | -2 | -3 | -4 | 0 | 29 | / | /
SMILES | pCIP destab | APOBEC3G inh | A3A deaminase | Tb MetRS inh | PHOSPHO1 inh | A3A conf | UDG ctr A3A
CCn1c(C)[n+](CCOC(C)=O)c2cc(Cl)c(Cl)cc21 | -3 | 22 | 63* | 0 | 17 | 78* | -4
COC(=O)c1sccc1NC(=O)CC1C(=O)NCCN1C(=O)c1c(F)cccc1Cl (stereo not given) | -3 | 6 | 6 | 2 | 3 | / | /
CCCN(CC(=O)Nc1cc(Cl)ccc1Cl)C(=O)/C=C/c1ccco1 | -10 | -3 | 77* | 0 | -6 | 1 | -2
O=C(NC1CC2CCCC(C1)N2C(=O)Nc1ccccc1)C1CC1 (stereo not given) | -3 | -12 | -2 | -1 | 28 | / | /
CCn1c(SCC(=O)NCc2ccccc2)nnc1C(CO)NC(=O)c1ccccc1 (stereo not given) | 4 | 11 | 69* | 0 | -21 | 62* | -2
COc1ccc(NC(=O)COC(=O)c2c(NC(C)=O)sc(C)c2C)cc1 | / | / | / | 0 | / | / | /
CCN(C(=O)c1ccco1)c1nnc(-c2ccc(OC)cc2)s1 | 11 | -2 | -2 | 0 | -1 | / | /
CC[N+](C)(CC)CC(=O)OCC1C(C)C=C(C)CC1C (stereo not given) | -22 | 22 | 73* | 0 | -25 | 82* | 3
CCOc1ccccc1NC(=O)c1ccc(NC(=O)C2CCCO2)cc1 (stereo not given) | -10 | -2 | 5 | 0 | 30 | / | /
CC(Oc1ccc(Br)cc1)C(=O)Nc1cc(Cl)ccc1N1CCN(C)CC1 (stereo not given) | / | 9 | 58* | 0 | / | 54* | -2
CCc1nc(SCC(=O)Nc2ccc(OC)cc2[N+](=O)[O-])n[nH]1 | -11 | -4 | 4 | 0 | 24 | / | /
COc1ccc2c(c1)c(=O)oc1cc(OCC(=O)N3CCc4ccccc4C3)ccc12 | 5 | 11 | 45* | 0 | 12 | 71* | -2
COC(=O)c1cc(NC(=O)Cc2cccs2)cc(C(=O)OC)c1 | -5 | 18 | 64* | -1 | 30 | 48* | /
C[n+]1cnn2c1SCC1(COC1)C2 | -9 | 26 | 45* | 0 | 92* | 85* | -1
OCCNC1=NCCN1 | -7 | 18 | 56* | 1 | -65 | 76* | 1
CCN(CC)CCN1C(=O)C2C(C(=O)Nc3ccc(C(C)C)cc3)C3C=CC2(O3)C1C(=O)NC1CCCCC1 (stereo not given) | -3 | -7 | -2 | -1 | 39 | / | /
CC(C)(C)OC(=O)NCCc1n[nH]c(=S)o1 | -7 | -13 | -4 | -1 | 28 | / | /
COc1ccc(N(Cc2cc3cc(C)ccc3[nH]c2=O)C(C)=O)cc1 | 0 | -4 | 47* | 1 | 52 | -3 | 0
Cn1cnc(C(=O)N2CCN(C(=O)OC(C)(C)C)CC2)c1C(=O)N1CCN(C(=O)OC(C)(C)C)CC1 | / | 8 | 46* | 0 | / | 64* | 0
CCN(CC)C(=O)CCCC(=O)N(CC)CC | 7 | -3 | -1 | 0 | 36 | / | /
Cc1cccc(N2CC(=O)N(c3cccc(C)c3)CC2=O)c1 | 0 | -2 | 0 | 0 | -3 | / | /
O=C(O)/C(=C\c1ccc(Cl)c([N+](=O)[O-])c1)c1ccc(S(=O)(=O)N2CCCC2)s1 | / | 10 | 55* | 1 | / | 47* | 2
FC(F)(F)c1cccc(Cc2noc(CN3CCCCC3c3ccccn3)n2)c1 (stereo not given) | -10 | -1 | 1 | -1 | 46 | / | /
